Published values of several laboratories.
Lines come from different studies, so protocols differ.
Observed: metabolic stability
Host: human

SMILES	test system	conditions	measurement	result
C[C@]1(O)CCCN(c2nc(Nc3ccc(S(=O)(=O)N[C@H]4CC[C@H](CN5CCN(c6ccc(C7CCC(=O)NC7=O)c(F)c6)CC5)CC4)cc3F)ncc2C(F)(F)F)C1 (stereo partly drawn)	liver microsomes	1 µM	scaled CLint	< 14 mL/min/kg
CCONC(=O)N1CCC[C@H](C(=O)NCc2nc(-c3ccc(C#N)cc3)cs2)C1	liver microsomes	0.5 µM	scaled CLint	11 mL/min/kg
CCCN(CCC)CCCOc1ccc2c(=O)c3c([nH]c2c1)CCCC3	liver microsomes	1 µM, pH 7.4	microsomal CLint	37.1 µL/min/mg
Cc1cc(S(=O)(=O)NC2CC(N3CCN(CC4CCN(c5cccc6c5n(C)c(=O)n6C5CCC(=O)NC5=O)CC4)CC3)C2)ccc1Nc1ncc(C(F)(F)F)c(N2CCC[C@](C)(O)C2)n1 (stereo partly drawn)	liver microsomes	1 µM	scaled CLint	< 14 mL/min/kg
CNC(C)(C)COCC(=O)N1CCC[C@H](C(=O)NCc2nc(-c3ccc(C(F)(F)F)cc3)cs2)C1	liver microsomes	0.5 µM	microsomal CLint	12 µL/min/mg
CCN(CC)CCOc1ccc2c(=O)c3c([nH]c2c1)CCCC3	liver microsomes	1 µM, pH 7.4	microsomal CLint	6.65 µL/min/mg
C[C@H](O)c1cnc(NS(=O)(=O)c2ccc(Cl)c(Cl)c2)nc1	hepatocytes	1 µM	hepatocyte CLint	< 3 µL/min/10⁶ cells
Cc1cc(S(=O)(=O)N[C@]2(C)C[C@H](N3CCN(CC4CCN(c5ccc6c(c5F)n(C)c(=O)n6C5CCC(=O)NC5=O)CC4)CC3)C2)ccc1Nc1ncc(C(F)(F)F)c(N2CCC[C@](C)(O)C2)n1 (stereo partly drawn)	liver microsomes	1 µM	scaled CLint	251 mL/min/kg
COCC(=O)N1CCC[C@H](C(=O)NCc2nc(-c3ccccc3)cs2)C1	hepatocytes	0.5 µM	scaled CLint	29 mL/min/kg
O=c1c2ccc(OCc3ccc(C(F)(F)F)cc3)cc2[nH]c2cc(Cl)cc(F)c12	liver microsomes	1 µM, pH 7.4	microsomal CLint	6.71 µL/min/mg
CNc1ccc(C(N)=O)cn1	hepatocytes	1 µM, pH 7.4	hepatocyte CLint	3 µL/min/10⁶ cells
C[C@H](O)c1cnc(NS(=O)(=O)c2ccc(C(F)(F)F)c(Cl)c2)nc1	hepatocytes	1 µM	hepatocyte CLint	< 3 µL/min/10⁶ cells
CNS(=O)(=O)c1ccc(Nc2ncc3cc(Cl)c(=O)n(C4CCCC4)c3n2)c(C)c1	liver microsomes	1 µM	scaled CLint	100 mL/min/kg
CCOCC(=O)N1CCC[C@H](C(=O)NCc2nc(-c3ccc(C)nc3)cs2)C1	liver microsomes	0.5 µM	scaled CLint	11 mL/min/kg
O=c1c2ccc(OCc3cccc(OC(F)(F)F)c3)cc2[nH]c2ccc(Cl)c(F)c12	liver microsomes	1 µM, pH 7.4	microsomal CLint	1.24 µL/min/mg
CCOCC(=O)N1C2CCC(C(=O)NCc3nc(-c4ccc(C#N)cc4)cs3)C1CC2 (stereo not drawn)	liver microsomes	0.5 µM	microsomal CLint	42 µL/min/mg
CNS(=O)(=O)c1ccc(Nc2ncc(C(F)(F)F)c([C@H]3CC[C@](C)(O)CC3)n2)c(C)c1	liver microsomes	1 µM	scaled CLint	< 14 mL/min/kg
CC(C)(C)OC(=O)N1CCC(Oc2ccc3c(=O)c4c(Cl)cc(F)cc4[nH]c3c2)CC1	liver microsomes	1 µM, pH 7.4	microsomal CLint	7.13 µL/min/mg
COCC(=O)N1CCC[C@H](C(=O)NCc2nc(-c3ccc(OC(F)(F)F)cc3)cs2)C1	liver microsomes	0.5 µM	microsomal CLint	37 µL/min/mg
O=c1c2ccc(OC3CCNCC3)cc2[nH]c2cc(F)cc(Cl)c12	liver microsomes	1 µM, pH 7.4	microsomal CLint	13.9 µL/min/mg
COCC(=O)N1CCC[C@H](C(=O)NCc2nc(-c3ccc(C#N)cc3)cs2)C1	liver microsomes	0.5 µM	scaled CLint	12 mL/min/kg
C[C@]1(O)CCCN(c2nc(Nc3ccc(S(=O)(=O)N[C@H]4CC[C@H](CN5CCN(c6ccc(C7CCC(=O)NC7=O)cc6F)CC5)CC4)cc3F)ncc2C(F)(F)F)C1 (stereo partly drawn)	liver microsomes	1 µM	scaled CLint	< 14 mL/min/kg
O=c1c2c([nH]c3cc(OCc4ccc(OC(F)(F)F)cc4)ccc13)CCCC2	liver microsomes	1 µM, pH 7.4	microsomal CLint	36.5 µL/min/mg
CNS(=O)(=O)c1ccc(Nc2ncc(C(F)(F)F)c(N3CCC(C)(O)CC3)n2)c(C)c1	liver microsomes	1 µM	scaled CLint	48 mL/min/kg
CC(C)(N)COCC(=O)N1CCC[C@H](C(=O)NCc2nc(-c3ccc(C(F)(F)F)cc3)cs2)C1	liver microsomes	0.5 µM	microsomal CLint	< 3 µL/min/mg
O=c1c2cc(F)c(Oc3ccc(OC(F)(F)F)cc3)cc2[nH]c2cc(Cl)cc(F)c12	liver microsomes	1 µM, pH 7.4	microsomal CLint	2.63 µL/min/mg
Cc1cc(S(=O)(=O)NC2CC(N3CCN(CC4CCN(c5ccc(NC6CCC(=O)NC6=O)cc5C)CC4)CC3)C2)ccc1Nc1ncc(C(F)(F)F)c(N2CCC[C@](C)(O)C2)n1 (stereo partly drawn)	liver microsomes	1 µM	scaled CLint	15 mL/min/kg
